This is a sample that favours compounds with a hit; in the whole collection about 2.7% have one here.
FGF22 binding: FGF22 (human) thermal shift binding. Q9HCT0. activity (Tm shift, normalised), % at 9.99 µM. recombinant FGF22 thermal shift, SYPRO orange fluorescence; percent of sucrose octasulfate shift, DMSO zero. AID 651658. hit rate 1.5% among 340,000;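 active means mean Tm shift, scaled 0 neutral to 100 positive control, at about 1.3% or above, every replicate too, limit read from the data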
E-selectin induc: induces E-selectin expression in human endothelial cells; P16581; HUVEC E-selectin immunofluorescence imaging; normalized: neutral wells 0, TNF-alpha wells 100; activation, % at 7.58 µM; hit rate 0.37% among 260,000; AID 686992;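 active means mean E-selectin-positive cell signal at least 10% of the positive control, reached in at least 60% of replicates, without over 20% cell loss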
Target sequence (P16581 whole entry, looked up): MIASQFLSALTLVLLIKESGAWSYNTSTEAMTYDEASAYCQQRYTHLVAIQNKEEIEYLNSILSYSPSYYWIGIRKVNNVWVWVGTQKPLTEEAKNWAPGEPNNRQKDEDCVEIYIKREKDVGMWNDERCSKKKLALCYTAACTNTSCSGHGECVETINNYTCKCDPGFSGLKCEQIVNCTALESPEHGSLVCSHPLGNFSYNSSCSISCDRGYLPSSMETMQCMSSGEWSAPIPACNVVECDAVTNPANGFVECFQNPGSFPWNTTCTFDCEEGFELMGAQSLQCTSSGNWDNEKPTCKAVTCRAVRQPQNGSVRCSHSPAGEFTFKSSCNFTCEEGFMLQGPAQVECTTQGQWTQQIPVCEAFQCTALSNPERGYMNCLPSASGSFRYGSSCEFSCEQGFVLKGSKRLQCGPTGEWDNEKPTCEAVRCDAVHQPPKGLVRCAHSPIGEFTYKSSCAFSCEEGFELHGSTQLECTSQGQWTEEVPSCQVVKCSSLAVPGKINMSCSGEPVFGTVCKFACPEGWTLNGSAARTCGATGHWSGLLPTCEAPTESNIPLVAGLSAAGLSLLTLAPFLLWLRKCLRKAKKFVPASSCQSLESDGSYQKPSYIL
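Assay system: HUVEC primary endothelial cells. Input: 3,000 HUVEC seeded per well. Doses: one compound dose added by pin transfer. Read-out basis: % PE-positive cells. Benchmarks: TNF-alpha high, DMSO low. Detection: immunofluorescence imaging. Buffer or medium: EGM-2, gelatin.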
Env fusion inh: HIV envelope-mediated fusion inhibition; HeLa-JRFL Env/CEM21 cell fusion, luciferase; inhibition, % at 12.3 µM; hit rate 1.1% among 360,000; AID 651610;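 active means mean replicate inhibition score of at least 50 and every replicate individually at or above 50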;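 further: 0% = plate neutral controls and 100% = maraviroc near 300 nM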
S100A4 MyoIIA: S100A4-myosin IIA interaction inhibition; inhibition, % at 10.7 µM; AID 652163; S100A4/TAMRA-MyoIIA peptide fluorescence polarization; hit rate 0.14% among 360,000;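 active means mean inhibition of at least 70% across replicates, with every replicate also reaching that level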
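Material: human S100A4 monomer with TAMRA-labelled myosin IIA peptide; buffer or medium: HEPES pH 7.2 with CaCl2, KCl, NaCl, DTT, Triton; compound dosing: one concentration per compound; schedule: 5 min incubation before reading; benchmarks: neutral control DMSO, positive control TFP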
CFTR F508del cor: correctors of CFTR F508del function in bronchial epithelial cells; hit rate 0.36% among 350,000; AID 720511; CFBE cells, YFP halide quenching; stimulated with forskolin plus potentiator P3; % fluorescence drop versus neutral controls; activity (quench increase), % at 7.58 µM;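 active means mean added fluorescence quench of at least 8% versus neutral control, with both replicates also reaching 8%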;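 further: cells transiently co-express mutant CFTR-F508del with the halide-sensitive YFP; corrector assay measuring rescue of mutant channel to the surface after 24 h compound exposure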
Numbers without * were called inactive; / = no result shown; [ ] = another dose, or the depositor's remark.

SMILES	FGF22 binding	E-selectin induc	Env fusion inh	S100A4 MyoIIA	CFTR F508del cor
O=C(Nc1nccs1)c1ccccn1	43*	5	-7	0	-3
CCOc1ccc(N2CC(C(=O)Nc3ccc(S(=O)(=O)N4CCCCC4)cc3)CC2=O)cc1 (stereo not given)	0	/	67*	-4	3
Cc1ccc(S(=O)(=O)Nc2cccc3c2O[C@H](CN(C)Cc2ccc(C(=O)Nc4ccccc4N)cc2)[C@@H](C)CN([C@@H](C)CO)C3=O)cc1	1.4*	0	/	-1	-1
COc1ccc(OC)c(CN2C(=O)c3ccccc3C2c2nnnn2-c2c(C)cccc2C)c1 (stereo not given)	0	4	68*	-1	1
COc1ccc(S(=O)(=O)N(C)C[C@@H]2Oc3ncc(-c4cc5ccccc5o4)cc3C(=O)N([C@H](C)CO)C[C@@H]2C)cc1	0	/	69*[16.7 µM]	1	1
O=C1c2oc3ccccc3c(=O)c2C(c2cccc(O)c2)N1CCCN1CCOCC1 (stereo not given)	0	1	-4	-2	-1
CN(C)C(CNC(=O)c1ccc(S(=O)(=O)N(C)C)cc1)Cc1ccccc1 (stereo not given)	43*	/	6	-7	-3
Cn1c(=O)c(C(=O)CCl)c(N)n(Cc2ccccc2)c1=O	0	0	0	10	0
CC(C)C#Cc1ccc2c(c1)O[C@H](CN(C)Cc1ccncc1)[C@@H](C)CN([C@@H](C)CO)S2(=O)=O	0	-5	30[16.7 µM]	/	4
Cc1cc(=O)[nH]c(NN=C2CCC(C(C)(C)C)CC2)n1 (stereo not given)	44*	/	0	-3	0
CC1(C)C(=O)Nc2ccccc2N1C(=O)COC(=O)c1cccnc1	0	/	64*	0	0
COCC(=O)N1CC2(CN(C(C)=O)C2)c2c([nH]c3cc(OC)ccc23)[C@@H]1CO	0	0	/	/	0
CCOC(=O)[C@@H]1[C@@H]2C=C[C@]3(O2)[C@H](C(=O)NCc2ccccc2)N(CCCCCCO)C(=O)[C@@H]13	1	/	13[16.7 µM]	1	10*
O=C(Nc1cccc(S(=O)(=O)Nc2ccc(Cl)cc2)c1)c1ccc(Cl)nc1	0	/	56*	2	7
O=C(CC1Sc2ccccc2NC1=O)NNc1ccc(Cl)cc1Cl (stereo not given)	0	0	/	3	2
Cc1cccc(C)c1N(CC(O)Cn1c2ccccc2c2ccccc21)S(C)(=O)=O (stereo not given)	/	/	84*	/	/
CN(C)S(=O)(=O)c1ccc(Nc2nc(C3CC3)nc3c2nnn3Cc2ccccc2Cl)cc1	/	/	48*	/	/
COc1ccc(CNC(=O)CN(C(=O)c2csnn2)c2ccc3c(c2)OCCO3)cc1	0	0	5	0	3
COCC(=O)Nc1ccc2c(c1)C(=O)N(C)C[C@H](OC)[C@H](C)CN(C)[C@@H](C)CO2	/	0	-2[16.7 µM]	2	-2
CCOC(=O)CN1CCCc2nc(-c3ccc(OC)cc3)ccc21	0	0	-46	0	2
O=C(C[C@@H]1CC[C@@H](NC(=O)CC2CC2)[C@H](CO)O1)NCc1ccc(Cl)cc1	0	0	27[16.7 µM]	135*	0
CN1c2ccc(-c3ccc(F)cc3)cc2[C@@H]2[C@@H](CCN2S(=O)(=O)c2ccc(F)cc2)[C@H]1CO	/	0	/	/	2
CCN(CC)CCNC(=O)c1ccc(NC(=O)c2ccc(S(=O)(=O)N(C)c3ccccc3OC)cc2)cc1	0	/	9	-16	0
COCC1CCN(C(=O)c2cc(COc3cccc4cnccc34)on2)CC1	0	/	15	-4	3
COc1cccc(N=C(N)N)c1	43*	0	-2	-2	2
SMILES	FGF22 binding	E-selectin induc	Env fusion inh	S100A4 MyoIIA	CFTR F508del cor
C[C@H]1CCCCO[C@H](CN(C)C(=O)Nc2cccc3ccccc23)[C@@H](C)CN([C@@H](C)CO)C(=O)c2cc(NC(=O)Nc3ccc4c(c3)OCO4)ccc2O1	12*	0	-7[16.7 µM]	-24	1
CN(C)CCCNC(=O)[C@H]1[C@H](CO)[C@H]2Cn3c(ccc(C4=CCCC4)c3=O)[C@H]2N1CCC(F)(F)F	0	0	57*[16.7 µM]	3	/
Cc1noc(C)c1NC(=O)N(C)C[C@H]1Oc2ccc(NC(=O)c3ccncc3)cc2C(=O)N([C@H](C)CO)C[C@@H]1C	0	365*	-12	27	-3
CCSCCc1nnc(NC(=O)Nc2cccc(C(F)(F)F)c2)s1	0	0	70*	-1	/
NC(=S)n1[nH]c(-c2ccc([N+](=O)[O-])cc2)c(N=Nc2cccc([N+](=O)[O-])c2)c1=O	/	-1	63*	8	3
O=C(c1ccccc1)N(CCCl)C(=O)N(CCCl)C(=O)c1ccccc1	0	-1	-3	-2	2
COc1ccc(S(=O)(=O)N2CCN(C(=O)c3sccc3-c3ccccc3)CC2)cc1	0	/	32	4	1
Cc1ccc(S(=O)(=O)Nc2ccc3c(c2)C(=O)N([C@@H](C)CO)C[C@H](C)[C@H](CN(C)Cc2ccccc2)OCCCC[C@@H](C)O3)cc1	0	/	-25[16.7 µM]	/	4
O=C(C[C@@H]1CC[C@H](NS(=O)(=O)c2ccccc2)[C@@H](CO)O1)N1CCN(c2ccccc2)CC1	/	1	/	34	0
CSc1ccc(C(=O)C2CCCN(C(=O)c3cccnc3SC)C2)cc1 (stereo not given)	0	-1	5	2	2
O=C(NCC(=O)N1CCN(c2ncccn2)CC1)c1ccccc1OC(F)F	0	2	86*	1	-3
Cc1ccc(S(=O)(=O)N2C[C@H]3[C@H]4C(=O)N(C5CCCCC5)C(=O)[C@H]4CC(=O)[C@H]3[C@@H]2c2cccc3ccccc23)cc1	0	1	35	1	5
O=C(Nc1cccc(OC(F)(F)F)c1)C1Cc2c(-c3ccccc3Oc3ccccc3)ccnc2O1 (stereo not given)	0	0	59*	1	0
O=C(C[C@@H]1C=C[C@@H](NC(=O)C2CCOCC2)[C@H](CO)O1)NCc1ccncc1	0	0	-19[16.7 µM]	5	2
C[C@H]1CN([C@@H](C)CO)C(=O)c2cc(-c3cccc(C#N)c3)cnc2O[C@@H]1CN(C)Cc1ccncc1	0	0	-7[16.7 µM]	2	0
C[C@H](CO)N1C[C@H](C)[C@H](CN(C)Cc2ccncc2)Oc2ccc(NC(=O)CCC(F)(F)F)cc2CC1=O	0	314*	-3[16.7 µM]	-15	1
Cc1cc2cc(CNC(=O)Nc3cccc(Cl)c3)ccc2n1C	0	33*	7	78*	-2
CCN1[C@@H]2Cn3c(ccc(-c4ccccc4F)c3=O)[C@H]1[C@@H](C(=O)NCc1ccc(F)cc1)[C@@H]2CO	0	0	2[16.7 µM]	7	/
C[C@@H]1CN([C@@H](C)CO)C(=O)Cc2cc(NC(=O)Nc3ccc4c(c3)OCO4)ccc2O[C@H]1CN(C)C(=O)Nc1ccc2c(c1)OCO2	0	0	/	11	0
C[C@@H]1CN([C@H](C)CO)C(=O)Cc2cc(NS(=O)(=O)c3ccc(F)cc3)ccc2O[C@@H]1CN(C)Cc1ccc(C(F)(F)F)cc1	-1	0	22[16.7 µM]	-4	4
O=C(CN1C(=O)c2ccccc2C1=O)NC1(C(=O)O)CCCC1	0	0	/	1	0
C[C@H](CO)N1C[C@H](C)[C@H](CN(C)CC2CC2)Oc2ncc(C#CC3(O)CCCC3)cc2C1=O	/	-1	/	-17	-1
COC1OCC(O)C(OC(=O)c2ccccc2)C1OC(=O)c1ccccc1 (stereo not given)	43*	2	10	-4	-3
